Assay results from article PMC4050360 (Results in Pharma Sciences, 2014).
Values after ≈ are worked out from the molar mass of the structure shown.

What was measured:
[1] = In vivo pharmacokinetic study, intravenous emulsion; parameters: species or system female Sprague Dawley rats; details: rat
Outline: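 Female Sprague Dawley rats (248–276 g; n = 6/group) received a tail-vein dose molar equivalent to 5 mg aripiprazole/kg. Vehicle: submicron emulsion (20% w/w MCT oil, 1.2% lecithin, 2% glycerol, water; 1 mg aripiprazole-equivalent/mL). K-EDTA blood was sampled at 5, 15, 30 min and 1–24 h. Acidified-acetonitrile plasma extracts with d8 internal standard were analysed by positive-ESI MRM. Two-compartment fit; trapezoidal AUC extrapolated to infinity; mean ± SEM.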

[2] = cited from earlier work
[3] = ref 41 (Scifinder); cited from earlier work
[4] = female, Sprague Dawley, plasma, iv, 5 mg/kg

clearance ([1]; female, Sprague Dawley, plasma, iv, 5 mg aripiprazole/kg (molar equivalent)) [mL/min/kg]	Vd [1, 4] [L/kg]	half-life [1, 4] [h]	AUC0?8 ([1]; i.v., molar equivalent to 5 mg aripiprazole/kg, n = 6, mean ± SEM) [nmol?h/L]	SMILES	solubility in water [2] [µM]	Estimated pKa [3]
22.8	8.16 ± 0.75	~4.2	8176 ± 2647	O=C1CCc2ccc(OCCCCN3CCN(c4cccc(Cl)c4Cl)CC3)cc2N1 [aripiprazole]	9 (≈ 4.04 µg/mL)	
				O=C1CCc2ccccc2N1 [3,4-dihydro-2(1H)-quinolinone]		14.6
